Test [1] has as its system PC-3. The test is described as follows: Ability to stimulate PC3 cell proliferation by BrdU incorporation using colorimetric ELISA at 10 uM. The format is functional, Homo sapiens. The method, boiled down:
(§1)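 PC-3 cells (DMEM, 10% FBS, 2 mM L-glutamine) seeded at 7 × 10⁴/well, settled 24 h at 37 °C, 5% CO₂. NE added (0, 0.1, 1, 10, 50 μM) for 16 h. BrdU present during the last 4 h; incorporation read by colorimetric BrdU cell-proliferation ELISA. Expressed as % growth vs untreated. Mean ± SD of three separate experiments.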

Test [2] has as its system PC-3. The test is described as follows: Ability to stimulate PC3 cell proliferation by BrdU incorporation using colorimetric ELISA at 50 uM. The format is functional, Homo sapiens. The method, boiled down: as §1
A general note: Dividing cells build labelled thymidine or BrdU into new DNA.

Test [3] has as its system PC-3. The test is described as follows: Inhibition of NE-induced increase of PC3 cell proliferation using ELISA BrdU. The format is functional, cell-based. To be noted: Homo sapiens. An outline of the steps:
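PC-3 cells (7×10^4/well) plated 24 h, then given noradrenaline (0–50 μM) alone or with antagonist (1 μM, or 0.5 μM for one compound) for 16 h. BrdU added for the last 4 h and read by colorimetric ELISA as % growth; mean ± SD of three experiments.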
In general terms: ELISA stands for enzyme-linked immunosorbent assay.

Test [4] deals with T1, Alpha-1A adrenergic receptor (Rattus norvegicus) (UniProt P43140).
T1 sequence (whole entry): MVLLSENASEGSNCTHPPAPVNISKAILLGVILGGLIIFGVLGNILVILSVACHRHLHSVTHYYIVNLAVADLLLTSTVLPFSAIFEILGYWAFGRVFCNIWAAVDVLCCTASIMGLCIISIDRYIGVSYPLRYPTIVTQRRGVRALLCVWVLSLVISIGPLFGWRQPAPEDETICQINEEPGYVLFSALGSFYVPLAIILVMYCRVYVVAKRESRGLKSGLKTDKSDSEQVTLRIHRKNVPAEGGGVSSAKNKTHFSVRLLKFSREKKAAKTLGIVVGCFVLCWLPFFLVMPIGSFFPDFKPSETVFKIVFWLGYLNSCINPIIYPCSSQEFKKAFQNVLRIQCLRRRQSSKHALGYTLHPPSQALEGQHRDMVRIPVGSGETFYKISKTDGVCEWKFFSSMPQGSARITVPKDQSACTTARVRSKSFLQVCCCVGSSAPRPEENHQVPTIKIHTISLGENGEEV
Kind of test: ADRA1A blocking activity assessed by antagonism of (-)-NE induced contractions on isolated rat prostatic vas deferens. The test is classed as functional, tissue-based. The method, boiled down:
(§2)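 Isolated rat tissue: each antagonist concentration tested four times over 0.01–1 μM; pK_B calculated by van Rossum method from shifts of (-)-noradrenaline contraction curves (vas deferens, α1A; thoracic aorta, α1D) or (-)-phenylephrine contraction curves (spleen, α1B).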

Test [5] has as its target T2, Alpha-1B adrenergic receptor (Rattus norvegicus) (UniProt P15823).
T2 sequence (whole entry): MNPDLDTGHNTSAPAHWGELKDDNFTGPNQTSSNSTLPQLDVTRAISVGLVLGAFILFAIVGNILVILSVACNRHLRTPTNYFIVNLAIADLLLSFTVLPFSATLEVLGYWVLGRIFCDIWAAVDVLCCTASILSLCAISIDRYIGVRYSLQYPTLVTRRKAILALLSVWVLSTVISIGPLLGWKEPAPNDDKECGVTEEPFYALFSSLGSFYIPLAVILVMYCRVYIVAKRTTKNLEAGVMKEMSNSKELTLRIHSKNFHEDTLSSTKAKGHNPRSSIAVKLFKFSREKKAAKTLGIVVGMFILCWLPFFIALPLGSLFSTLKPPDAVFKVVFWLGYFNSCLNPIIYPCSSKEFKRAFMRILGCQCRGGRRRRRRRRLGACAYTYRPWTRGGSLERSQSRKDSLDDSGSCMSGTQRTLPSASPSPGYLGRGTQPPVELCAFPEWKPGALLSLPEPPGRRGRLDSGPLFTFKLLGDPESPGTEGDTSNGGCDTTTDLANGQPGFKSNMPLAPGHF
The test is described as follows: ADRA1B blocking activity assessed by antagonism of (-)-phenylephrine induced contractions on isolated rat spleen. The test is classed as functional, tissue-based. An outline of the steps:
as §2

Test [6] concerns the target T3, Alpha-1D adrenergic receptor (Rattus norvegicus) (UniProt P23944).
T3 sequence (whole entry): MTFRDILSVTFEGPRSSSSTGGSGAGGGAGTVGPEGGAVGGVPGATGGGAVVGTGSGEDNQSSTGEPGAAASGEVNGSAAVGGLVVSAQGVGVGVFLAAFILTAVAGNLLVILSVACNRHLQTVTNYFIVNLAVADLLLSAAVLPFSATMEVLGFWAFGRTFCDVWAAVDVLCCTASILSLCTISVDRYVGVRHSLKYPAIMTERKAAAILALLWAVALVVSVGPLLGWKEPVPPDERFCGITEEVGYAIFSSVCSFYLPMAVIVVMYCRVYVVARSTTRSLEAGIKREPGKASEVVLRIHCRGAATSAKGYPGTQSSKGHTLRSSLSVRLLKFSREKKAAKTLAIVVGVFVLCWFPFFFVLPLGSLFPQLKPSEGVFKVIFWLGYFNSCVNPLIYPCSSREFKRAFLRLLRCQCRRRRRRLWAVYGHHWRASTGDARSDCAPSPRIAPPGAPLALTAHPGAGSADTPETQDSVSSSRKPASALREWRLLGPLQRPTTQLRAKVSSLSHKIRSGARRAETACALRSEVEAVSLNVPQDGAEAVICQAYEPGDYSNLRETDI
Kind of test: ADRA1D blocking activity assessed by antagonism of (-)-NE induced contractions on isolated rat thoracic aorta. The format is functional, tissue-based. The method, boiled down: as §2

Test [7] deals with PC-3. Kind of test: Cytotoxic activity on human PC3 prostate cancer cells by SRB assay. The format is functional. To be noted: Homo sapiens, PC-3. An outline of the steps: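 NCI-protocol SRB assay on PC-3 cells grown in DMEM/10% FBS/2 mM glutamine. Seeded 24 h, then compounds in medium for 48 h at 37 °C, 5% CO2, in quadruplicate. A time-zero plate was read. Cells TCA-fixed, stained with 0.4% SRB, absorbance at 520 nm. GI50, TGI and LC50 interpolated from % growth versus log concentration.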
On the technique in general: Sulforhodamine B stains cellular protein and so reports cell mass.

SMILES strings stand for the structures. Active and inactive are the calls of the source. The calls are words filed in the database; no cut-off is given here.

A word on the pKb: it is the Kb on a negative log10 scale, so that one unit is a factor of ten. As a reminder, the TGI is the concentration giving total growth inhibition. The low end stands for greater sensitivity of the cells, the high end for lower sensitivity of the cells. In general, GI50 refers to the concentration at which growth is held to half of that of the control. A higher GI50 goes with less potent growth inhibition.

With `NC[C@H](O)c1ccc(O)c(O)c1` [NOREPINEPHRINE], the Activity came to 33% in the test on PC-3 [1] and 65% with PC-3 [2].
Regarding `COc1cc2nc(N3CCN(C(=O)C4COc5ccccc5O4)CC3)nc(N)c2cc1OC` (centres undefined) [DOXAZOSIN], the outcome in the test with PC-3 [3] was inactive. The results for the pKb in test [4], in test [5] and in test [6] were 8.69, 9.51 and 8.97, respectively. The TGI in the test on PC-3 [7] came to 49 µM.
In test [4], `COc1cccc(OC)c1OCCNCCOc1ccccc1OCc1ccc(OC(C)C)cc1` registered a pKb of 8.17. The pKb in test [5] was 8.62. Besides, the pKb in test [6] was found to be 9.14. Also, in the test on PC-3 [7], the GI50 turned out to be 2 µM, the LC50 (50% lethal concentration) turned out to be 63.1 µM and the TGI amounted to 17.8 µM.
For the compound `CCOc1ccc(COc2ccccc2OCCNCCOc2c(OC)cccc2OC)cc1`, the figures for the pKb in test [4], in test [5] and in test [6] were 8.5, 8.23 and 9.11, respectively. The compound also gave a GI50 in the test on PC-3 [7] of 5.2 µM. In addition, the LC50 (50% lethal concentration) with PC-3 [7] is 51.3 µM. This compound returned a TGI in the test on PC-3 [7] of 18.2 µM.

These data come from ChEMBL document CHEMBL1141864, “Structure-activity relationships in 1,4-benzodioxan-related compounds. 8.(1) {2-[2-(4-chlorobenzyloxy)phenoxy]ethyl}-[2-(2,6-dimethoxyphenoxy)ethyl]amine (clopenphendioxan) as a tool to highlight the involvement of alpha1D- and alpha1B-adrenoreceptor subtypes in the regulation of human PC-3 …” (J Med Chem, 2005).
